Calls of active or inactive are those of the source. No cut-off for these calls is given here.
Tests used:
HEK-293T = experiment: Inhibition of HIF1 transactivation activity in HEK293T cells transfected with pGL3-5HRE-VEGF-luciferase at 0.01 to 1 uM incubated for 24 hrs under hypoxia condition by luciferase reporter gene assay; type: cell-based; settings: Homo sapiens
Outline: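 HEK-293T cells were seeded at 5 × 10³/well, left 24 h, then co-transfected with a 5×HRE (human VEGF promoter) firefly luciferase plasmid and a pRL-SV40 Renilla plasmid. Cells were exposed to hypoxia (1% O₂) with serially diluted compound (0, 0.01, 0.1, 1 μM) for 24 h, with 10 μM 17-AAG as reference. Dual-Glo readout, with firefly normalized to Renilla. Three independent experiments.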

[1] = tested on: Lewis lung carcinoma cell line; experiment: animal or person; type: functional; settings: Mus musculus, ip, read-out: TGI
[2] = tested on: Lewis lung carcinoma cell line; experiment: Antitumor activity against mouse LLC cells allografted in C57BL/6J mouse assessed as inhibition of tumor growth at 5 mg/kg, ip dosed every 3 days for 17 days starting from 2 days after inoculation and co-treated with 5 mg/kg, ip EGFR inhibitor gefitinib relative to control; type: functional; settings: read-out: TGI
Outline: (§1)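 Male C57BL/6 mice, 5−6 weeks old, were given LLC cells (2 × 10⁵ in 200 μL serum-free medium) s.c. into the dorsal flanks on Day 0. From day 2, groups of n = 5 received 5 mg/kg i.p. […]. Tumor size was measured three times a week and tumor weight at sacrifice. Statistics were versus the vehicle control.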

[3] = tested on: Lewis lung carcinoma cell line; experiment: Antitumor activity against mouse LLC cells allografted in C57BL/6J mouse assessed as reduction tumor weight at 5 mg/kg, ip dosed every 3 days for 17 days starting from 2 days after inoculation relative to control; type: functional, organism-based; outline: as §1
[4] = tested on: Lewis lung carcinoma cell line; experiment: Antitumor activity against mouse LLC cells allografted in C57BL/6J mouse assessed as reduction of tumor weight at 5 mg/kg, ip dosed every 3 days for 17 days starting from 2 days after inoculation and co-treated with 5 mg/kg, ip EGFR inhibitor gefitinib relative to control; type: functional, organism-based; outline: as §1
[5] = Toxicity in C57BL/6J mouse allografted with mouse LLC cells assessed as effect on body weight at 5 mg/kg, ip dosed every 3 days for 17 days starting from 2 days after inoculation; type: organism-based, Lewis lung carcinoma; settings: in vivo; outline: as §1
[6] = Toxicity in C57BL/6J mouse allografted with mouse LLC cells assessed as effect on body weight at 5 mg/kg, ip dosed every 3 days for 17 days starting from 2 days after inoculation and co-treated with 5 mg/kg, ip EGFR inhibitor gefitinib; type: organism-based, Lewis lung carcinoma; settings: in vivo; outline: as §1

Row | SMILES | inhibition (HEK-293T) | also measured
1 | COc1ccc(C(=O)[C@@H](C)Oc2ccc([C@@H]3CCC[C@H](c4ccc(O[C@H](C)C(=O)c5ccc(OC)c(OC)c5)c(OC)c4)O3)cc2OC)cc1OC | inactive | 
2 | COc1ccc(C(=O)[C@@H](C)Oc2ccc(CC3(Cc4ccc(O[C@H](C)C(=O)c5ccc(OC)c(OC)c5)c(OC)c4)SCCCS3)cc2OC)cc1OC | inactive | 
3 | COc1ccc(C(=O)[C@H](C)Oc2ccc(/C=C/c3ccc(O[C@H](C)C(=O)c4ccc(OC)c(OC)c4)c(OC)c3)cc2OC)cc1OC | inactive | 
4 | COc1ccc(C(=O)[C@@H](C)Oc2ccc(-c3cccc(-c4ccc(O[C@H](C)C(=O)c5ccc(OC)c(OC)c5)c(OC)c4)n3)cc2OC)cc1OC | inactive | 
5 | COc1ccc(C(=O)[C@@H](C)Oc2ccc([C@@H]3CC[C@@H](c4ccc(O[C@H](C)C(=O)c5ccc(OC)c(OC)c5)c(OC)c4)N3)cc2OC)cc1OC | Dose-dependent effect | 
6 | COc1ccc([C@@H](O)[C@@H](C)Oc2ccc([C@H]3O[C@H](c4ccc(O[C@H](C)[C@H](O)c5ccc(OC)c(OC)c5)c(OC)c4)[C@H](C)[C@H]3C)cc2OC)cc1OC | Active | inhibition in vivo at 5 mg/kg [1]: 30%; inhibition in vivo at 5 mg/kg [2]: 80%; Activity [3]: Active; Activity [4]: Active; Activity [5]: Non-Toxic; Activity [6]: Non-Toxic
7 | COc1ccc(C(=O)[C@@H](C)Oc2ccc([C@@H]3C[C@@H](C)[C@@H](c4ccc(O[C@H](C)C(=O)c5ccc(OC)c(OC)c5)c(OC)c4)O3)cc2OC)cc1OC | Dose-dependent effect | 
8 | COc1cc2ncnc(Nc3ccc(F)c(Cl)c3)c2cc1OCCCN1CCOCC1 |  | Activity [3]: Active
9 | COc1ccc(C(=O)[C@@H](C)Oc2ccc(-c3cccc(-c4ccc(O[C@H](C)C(=O)c5ccc(OC)c(OC)c5)c(OC)c4)c3)cc2OC)cc1OC | inactive | 
10 | COc1ccc(C(=O)[C@@H](C)Oc2ccc(C3=C(c4ccc(O[C@H](C)C(=O)c5ccc(OC)c(OC)c5)c(OC)c4)CCC3)cc2OC)cc1OC | inactive | 
11 | C=CCN1[C@H](c2ccc(O[C@H](C)C(=O)c3ccc(OC)c(OC)c3)c(OC)c2)CC[C@H]1c1ccc(O[C@H](C)C(=O)c2ccc(OC)c(OC)c2)c(OC)c1 | inactive | 
12 | COc1ccc(C(=O)[C@@H](C)Oc2ccc([C@@H]3CC[C@@H](c4ccc(O[C@H](C)C(=O)c5ccc(OC)c(OC)c5)c(OC)c4)O3)cc2OC)cc1OC | Dose-dependent effect | 

Source: ChEMBL document CHEMBL4610125, “Evaluation of Manassantin A Tetrahydrofuran Core Region Analogues and Cooperative Therapeutic Effects with EGFR Inhibition” (J Med Chem, 2020)
